Assay results: the RNAGym collection of RNA variant scans (doi:10.1038/s41586-018-0170-7)

B1: tRNA (parent)
chain: GUUCCGUUGGCGUAAUGGUAACGCGUCUCCCUCCUAAGGAGAAGACUGCGGGUUCGAGUCCCGUACGGAACG

Variants of: B1
Test: yeast fitness, log relative to wild type (ln ratio); higher = fitter; tRNA-Arg(CCU), competitive growth, 37 C, 1 M NaCl
Procedure, shortened: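 In BY4742 missing the chromosomal gene, a combinatorial tRNA-Arg(CCU) variant library was maintained on a HIS3 centromeric plasmid. Selection ran ~6.5 generations (~26.5 h) in SC-HIS 1M NaCl at 37 °C, following 4 generations in SC-HIS at 30 °C, with three outputs per input and variant counts by 125 bp paired-end Illumina sequencing. Fitness is the natural log of a genotype's generations relative to the wild type's, with generations taken as inverse-variance-weighted, OD-scaled log2 output/input frequency.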

Q: With A43C A69G A70G as the variant, how does the “yeast fitness (ln)” value read?
A: -0.0594

Q: With U2G G6A A43C C66A A69G A70U C71U as the variant, how does the “yeast fitness (ln)” value read?
A: -0.329

Q: Which “yeast fitness (ln)” value does the source give for G1A U2G G6A C71U here?
A: -0.136

Q: With G1A U2C G6U C27U C46U C66U A69G A70U as the variant, how does the “yeast fitness (ln)” value read?
A: -0.222

Q: For G6U C27U A43C C66A A69G A70U C71U, which “yeast fitness (ln)” value is on record?
A: -0.389

Q: For G1A C27U C66A A70G, which “yeast fitness (ln)” value is on record?
A: -0.212

Q: With G1A U2C G6A C66U C71U as the variant, how does the “yeast fitness (ln)” value read?
A: -0.083

Q: For G1A C66U A70U, which “yeast fitness (ln)” value is on record?
A: -0.105

Q: For U2G G6U C27U A43C C66U C71U, which “yeast fitness (ln)” value is on record?
A: -0.381

Q: For U2C G6U C27U C46U C66A, which “yeast fitness (ln)” value is on record?
A: -0.267

Q: For U2G C27U A43C C71U, which “yeast fitness (ln)” value is on record?
A: -0.157

Q: Which “yeast fitness (ln)” value does the source give for U2G A43C C46U C71U here?
A: -0.0479

Q: For U2G G6U A70U, which “yeast fitness (ln)” value is on record?
A: -0.0383

Q: Which “yeast fitness (ln)” value does the source give for U2G G6A C27U C46U C66U A69G A70G here?
A: -0.199

Q: With U2C C46U C66U A70G as the variant, how does the “yeast fitness (ln)” value read?
A: 0.0022

Q: With U2C A43C C46U C66A A70U C71U as the variant, how does the “yeast fitness (ln)” value read?
A: -0.169

Q: For G6U C27U C46U A69G A70G, which “yeast fitness (ln)” value is on record?
A: -0.192

Q: With G1A U2G G6A C66U A70G as the variant, how does the “yeast fitness (ln)” value read?
A: -0.142

Q: With G1A U2G G6A C27U A70U C71U as the variant, how does the “yeast fitness (ln)” value read?
A: -0.264

Q: Which “yeast fitness (ln)” value does the source give for A43C A70U C71U here?
A: -0.0836

Q: With U2C C27U A43C C66U A70G C71U as the variant, how does the “yeast fitness (ln)” value read?
A: -0.207

Q: Which “yeast fitness (ln)” value does the source give for G1A U2G C27U A43C C46U A69G A70G C71U here?
A: -0.221

Q: For G1A U2C G6U C46U C71U, which “yeast fitness (ln)” value is on record?
A: -0.111

Q: With G1A U2G G6U A43C C46U C66A A69G A70U as the variant, how does the “yeast fitness (ln)” value read?
A: -0.256

Q: For G6U C27U A43C C46U C66U A70G C71U, which “yeast fitness (ln)” value is on record?
A: -0.378

Q: For G1A G6U C27U C46U C66A A70U, which “yeast fitness (ln)” value is on record?
A: -0.249

Q: Which “yeast fitness (ln)” value does the source give for G1A U2G A43C C46U C66U A70G here?
A: -0.22

Q: For G1A U2G G6U C27U A43C C46U A69G A70G, which “yeast fitness (ln)” value is on record?
A: -0.192

Q: For U2G G6A A43C C46U C66A C71U, which “yeast fitness (ln)” value is on record?
A: -0.153

Q: With G6A C46U C66U A69G A70G C71U as the variant, how does the “yeast fitness (ln)” value read?
A: -0.581

Q: With U2G G6U C27U C66U A70U as the variant, how does the “yeast fitness (ln)” value read?
A: -0.342

Q: With A43C C66U A69G A70U C71U as the variant, how does the “yeast fitness (ln)” value read?
A: -0.365

Q: With G1A U2G A43C A70U as the variant, how does the “yeast fitness (ln)” value read?
A: -0.33

Q: For A43C C46U A69G C71U, which “yeast fitness (ln)” value is on record?
A: -0.0511

Q: For G1A A43C C66A A70G C71U, which “yeast fitness (ln)” value is on record?
A: -0.164

Q: With G1A U2C A43C A70G as the variant, how does the “yeast fitness (ln)” value read?
A: -0.0553

Q: For G1A U2C G6A C27U A43C C46U C66U A70U, which “yeast fitness (ln)” value is on record?
A: -0.0654

Q: Which “yeast fitness (ln)” value does the source give for G1A A43C C46U here?
A: -0.059

Q: For G1A C27U A43C A69G A70G, which “yeast fitness (ln)” value is on record?
A: -0.303

Q: For U2C G6U A70U, which “yeast fitness (ln)” value is on record?
A: -0.0726

Q: For G1A U2G C27U A69G C71U, which “yeast fitness (ln)” value is on record?
A: -0.251

Q: For U2G G6A A43C C46U A70U, which “yeast fitness (ln)” value is on record?
A: -0.261

Q: For U2C G6U A43C C46U A70U, which “yeast fitness (ln)” value is on record?
A: -0.061

Q: With U2C G6A C46U C66U A69G A70U as the variant, how does the “yeast fitness (ln)” value read?
A: -0.138

Q: With U2G G6U C27U C46U C66U A70U C71U as the variant, how does the “yeast fitness (ln)” value read?
A: -0.312

Q: For G6U C27U A43C C46U C66A A69G A70G, which “yeast fitness (ln)” value is on record?
A: -0.471

Q: Which “yeast fitness (ln)” value does the source give for G1A U2G G6U C27U C46U C66U A70U here?
A: -0.236

Q: Which “yeast fitness (ln)” value does the source give for U2G G6U C27U C46U C66U A69G A70G here?
A: -0.277

Q: With G6U C46U C66A A70U C71U as the variant, how does the “yeast fitness (ln)” value read?
A: -0.394

Q: For U2G C27U A43C C46U A69G A70G, which “yeast fitness (ln)” value is on record?
A: -0.114

Q: With U2G G6A A43C C46U C66A as the variant, how does the “yeast fitness (ln)” value read?
A: -0.141

Q: With C66A A70G as the variant, how does the “yeast fitness (ln)” value read?
A: -0.0114

Q: For U2G G6A C27U A43C C46U C66A A70U, which “yeast fitness (ln)” value is on record?
A: -0.115

Q: For C27U A43C C46U C66U A70U C71U, which “yeast fitness (ln)” value is on record?
A: -0.333

Q: Which “yeast fitness (ln)” value does the source give for U2G G6U C27U A43C C66A A69G A70U C71U here?
A: -0.382

Q: Which “yeast fitness (ln)” value does the source give for G1A U2G G6U C27U C46U C66A A70U here?
A: -0.322

Q: Which “yeast fitness (ln)” value does the source give for G1A U2C C27U A43C C66U A69G A70G C71U here?
A: -0.21

Q: Which “yeast fitness (ln)” value does the source give for G1A U2C C27U C46U C66U C71U here?
A: -0.124

Q: Which “yeast fitness (ln)” value does the source give for U2G C27U C46U C66U A69G A70U C71U here?
A: -0.376

Q: For U2C G6U C27U A43C C46U A69G A70G, which “yeast fitness (ln)” value is on record?
A: -0.227

Q: For G6U C27U A43C C46U C66U A70U C71U, which “yeast fitness (ln)” value is on record?
A: -0.467

Q: For G1A G6U C27U A43C C66U A70U C71U, which “yeast fitness (ln)” value is on record?
A: -0.391

Q: For G1A U2G C27U A43C C46U A69G A70U, which “yeast fitness (ln)” value is on record?
A: -0.161

Q: For U2C G6U C46U C66U A70G, which “yeast fitness (ln)” value is on record?
A: -0.0115

Q: For G1A U2G C27U A43C C46U C66A C71U, which “yeast fitness (ln)” value is on record?
A: -0.254

Q: For U2C G6A C27U A43C C46U C66U A69G A70G, which “yeast fitness (ln)” value is on record?
A: -0.0296

Q: With A43C C46U C66U A69G A70G C71U as the variant, how does the “yeast fitness (ln)” value read?
A: -0.158

Q: Which “yeast fitness (ln)” value does the source give for G1A U2G C27U C66U A70G C71U here?
A: -0.321

Q: With G1A G6U C27U A43C C46U C66U A70G as the variant, how does the “yeast fitness (ln)” value read?
A: -0.387

Q: For G1A U2C G6A A43C C46U C66U A69G A70G, which “yeast fitness (ln)” value is on record?
A: -0.232

Q: With G1A C27U C46U C66A A70U C71U as the variant, how does the “yeast fitness (ln)” value read?
A: -0.208

Q: For G1A U2G G6A C27U A43C C46U C66U A70G, which “yeast fitness (ln)” value is on record?
A: -0.216

Q: With U2C G6A C27U A43C C46U C66U A69G A70U C71U as the variant, how does the “yeast fitness (ln)” value read?
A: -0.32

Q: Which “yeast fitness (ln)” value does the source give for U2G G6U C27U A70U here?
A: -0.397

Q: With G6U C27U A43C C46U C66U A69G A70G as the variant, how does the “yeast fitness (ln)” value read?
A: -0.396

Q: With G1A U2C C27U A43C C46U C66A A70U C71U as the variant, how does the “yeast fitness (ln)” value read?
A: -0.27

Q: For G1A U2G G6A C66U A69G A70U, which “yeast fitness (ln)” value is on record?
A: -0.334

Q: Which “yeast fitness (ln)” value does the source give for G1A U2G A43C C46U C66A C71U here?
A: -0.138

Q: For U2C G6U C27U A43C C46U C66A A70U, which “yeast fitness (ln)” value is on record?
A: -0.0786

Q: For G6A C27U A43C C46U A70U, which “yeast fitness (ln)” value is on record?
A: -0.139

Q: Which “yeast fitness (ln)” value does the source give for G1A A43C C66U A69G A70G C71U here?
A: -0.293

Q: Which “yeast fitness (ln)” value does the source give for U2G G6U C66A here?
A: -0.0885

Q: For G6U A43C C66U A69G A70U, which “yeast fitness (ln)” value is on record?
A: -0.356
